# The list is not random: actives were taken first. Their share in the collection is about 1.5%.
# Tb MetRS inh = blocks T. brucei methionyl-tRNA synthetase activity | inhibition, % at 11.9 µM | purified T. brucei MetRS, ATP depletion, Kinase-Glo luminescence | 0.4% of 360,000 active;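 active means inhibition above a per-plate cutoff of the control wells' mean inhibition plus 3 SD, cut at about 5.5% in these data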
#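 Assay system: T. brucei methionyl-tRNA synthetase, purified | Medium: HEPES buffer with MgCl2, KCl, DTT, spermine, BSA, pyrophosphatase | Compound: 11.9 µM single point | Incubation: 15 min enzyme-compound preincubation, 2 h reaction, 10 min detection, 25 °C | Measured by: Kinase-Glo luciferase luminescence reporting remaining unconsumed ATP | Measure: % inhibition normalized to control-well medians | Replication: Singlicate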
# procasp7 counter = counter-screen: procaspase-7 (human) activation | P55210 | recombinant procaspase-7, Ac-DEVD-pNA absorbance 405 nm; D23A/D198A/D206A triple mutant, cannot self-cleave; scale: DMSO 0, 5 µM enzyme 100 | activation, % at 8.5 µM | 0.093% of 330,000 active;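 active means percent activation above the screen-wide mean plus 3 SD, cut at about 25% in these data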
# Target sequence (P55210 whole entry D23A/D198A/D206A): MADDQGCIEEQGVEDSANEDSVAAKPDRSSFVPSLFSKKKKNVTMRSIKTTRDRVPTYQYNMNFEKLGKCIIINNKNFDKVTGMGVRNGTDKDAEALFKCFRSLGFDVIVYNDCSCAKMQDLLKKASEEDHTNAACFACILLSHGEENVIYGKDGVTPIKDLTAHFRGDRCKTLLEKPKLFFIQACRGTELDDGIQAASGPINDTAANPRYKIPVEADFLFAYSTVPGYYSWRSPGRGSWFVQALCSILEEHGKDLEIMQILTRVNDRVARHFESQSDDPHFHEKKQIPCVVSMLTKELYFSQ
#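 Material: Procaspase-7 triple mutant (PC-7 D3A) | Quantity: 2 µM procaspase-7 mutant as dispensed | Reagent: DEVD-pNA substrate | Times: 1 h preincubation, 2 h reaction | Technique: 405 nm absorbance of p-nitroaniline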
# procasp3 activ = procaspase-3 (human) activation | activation, % at 8.5 µM | recombinant procaspase-3 D3A, Ac-DEVD-pNA absorbance 405 nm | AID 463141 | 0.11% of 330,000 active;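 active means activation above the mean of all tested compounds plus 3 SD, cut at about 21% in these data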
#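 Evaluation: percent activation relative to control range; Material: Procaspase-3 D3A mutant, all three cleavage aspartates alanine; Compound: single dose, 8.5 µM nominal compound, 0.8% DMSO; Replication: one well per compound; Signal: absorbance at 405 nm, 0 and 120 min; Schedule: 1 h preincubation plus 2 h reaction at 25 °C.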
# MsrA act = activates bovine MsrA enzyme; AID 602163; activation, % at 10.6 µM; 0.3% of 360,000 active; purified bovine MsrA, absorbance read-out; in the data active means activation above about 7.5%
# MsrA inhibitor = inhibitors of bovine MsrA; purified bovine MsrA, absorbance read-out; inhibition, % at 15.5 µM; 0.75% of 360,000 active; AID 651718; in the data active means inhibition above about 4.5%
# TbMetRS confirm = Trypanosoma brucei MetRS inhibition confirmed. T. brucei MetRS enzyme, luminescence (ATP depletion). AID 624412. inhibition, % at 11.9 µM. 93% of 1,400 active. shares compounds with Tb MetRS inh; in the data active means inhibition above about 7%
# Jurkat cytotox = kills Jurkat cells in T. brucei MetRS counterscreen. shares compounds with Tb MetRS inh. Jurkat cells viability, ATP luminescence. inhibition, % at 8.3 µM. 12% of 1,400 active. AID 624413; in the data active means inhibition above about 15%
# Tb MetRS inh FP = orthogonal test for Trypanosoma brucei MetRS inhibitors; 44% of 1,400 active; AID 651607; shares compounds with Tb MetRS inh; purified T. brucei MetRS, fluorescence polarization; inhibition, % at 11.9 µM; in the data active means inhibition above about 17%
# Hits are given with their value; – = inactive; · = no result given.
SMILES,Tb MetRS inh,procasp7 counter,procasp3 activ,MsrA act,MsrA inhibitor,TbMetRS confirm,Jurkat cytotox,Tb MetRS inh FP
O=C(NCc1nc2ccccc2[nH]1)c1cccc(S(=O)(=O)N2CCCC2)c1,7.9,–,–,–,–,19,–,–
CC(C)c1[nH]nc2c1C(c1ccccc1)N(Cc1ccccc1)C2=O (centres undefined),·,·,·,·,–,·,·,·
Cc1oc(/C=N/NC(=O)CC2(C)OCCO2)cc1Br,–,–,–,–,–,·,·,·
Cc1ccccc1OCCSc1nnc(-c2ccncc2)n1C,–,–,–,–,–,·,·,·
N#C/C(=C\c1ccc(Cl)cc1)c1n[nH]c(Cn2cncn2)n1,–,–,–,–,–,·,·,·
CC(C)OCCCNc1ncnc2c1[nH]c1ccccc12,74,–,–,–,–,87,38,64
CCOC(=O)N1CCN(C2=C(NS(=O)(=O)c3ccc(Br)cc3)C(=O)c3ccccc3C2=O)CC1,–,·,·,–,–,·,·,·
C[C@H](O)[C@@H]1C(=O)N2CCc3c([nH]c4ccccc34)[C@@H]2C[C@@H]1N(C)C(=O)Nc1cc(Cl)cc(Cl)c1,71,·,·,–,–,91,18,70
C[C@@H]1CN([C@@H](C)CO)C(=O)CCCn2cc(nn2)CO[C@H]1CN(C)C(=O)Nc1ccccc1F,·,·,·,·,–,·,·,·
CSC[C@H]1CN(Cc2ccccc2)C(=O)[C@@H]1CC(=O)Nc1ccc(Br)cc1,17.0,·,·,–,–,30.4,–,–
CN(C)CC1CCCCC1OC(=O)/C=C/c1ccc(Cl)cc1Cl (centres undefined),9.0,–,–,–,–,19.6,–,–
CN(C)CCOCCOc1ccc(Cl)cc1Br,5.7,–,–,–,–,9.5,–,–
CN(Cc1cc(Cl)cc(Cl)c1)[C@H]1C[C@H]2c3[nH]c4ccccc4c3CCN2C(=O)[C@H]1CO,62,·,·,–,–,106,–,86
O=C(CSc1nc2ccccc2[nH]1)NC1CCS(=O)(=O)C1 (centres undefined),9.3,–,–,–,–,18,–,–
CCc1cccc(-n2c(C)cc(O)cc2=O)c1,·,·,·,·,–,·,·,·
OC(c1cc(Cl)cc(Cl)c1)c1ncc(-c2ccccc2F)[nH]1 (centres undefined),30,·,·,–,–,67,–,43
CN(C)c1cc[n+](CCC(=O)Nc2cccc([N+](=O)[O-])c2N)cc1,–,–,–,–,–,·,·,·
C=CCn1c(Sc2nnc(C)s2)nc2c1c(=O)[nH]c(=O)n2C,–,–,–,–,–,·,·,·
COc1ccc(Nc2nnc(SCC(=O)N(CC(C)C)C3CCS(=O)(=O)C3)s2)cc1 (centres undefined),11,·,·,–,–,29,–,18
COC(=O)c1cc2c(c3c4cc(OC)ccc4n(S(=O)(=O)c4ccc(F)cc4)c13)C(=O)N(CC(C)C)C2,·,·,·,·,–,·,·,·
CC(=O)c1cccc(NC(=O)C(C)N(C)CC(=O)Nc2ccc(Cl)cc2)c1 (centres undefined),35,–,–,–,–,53,–,25
O=C(C[C@H]1C(=O)N(Cc2ccccc2)C[C@@H]1c1ccc(Br)cc1)Nc1ccc(Br)cc1,77.4,·,·,–,–,93.5,–,83.0
Cc1csc(NC(=O)c2oc3ccccc3c2C)n1,–,–,–,–,–,·,·,·
CC(C)(Oc1ccc(Cl)cc1)C(=O)OCc1nc2ccsc2c(=O)[nH]1,20,–,–,–,–,64,–,38
C1=C(CCNc2ncnc3c2[nH]c2ccccc23)CCCC1,79,–,–,–,–,97,56,76
O=C(CCSc1ccc(Br)cc1)Nc1cccnc1,6.4,–,–,–,–,11,–,–

# Compound activity from PubChem.
